Read-outs that look alike come from different tables or passages of the source.
Tests used:
[1] = system: SKOV3 cells (human ovarian carcinoma); assay: MTT cytotoxicity assay, SKOV3; format: cell-based; settings: read-out: (IC50 ± SD) SKOV3, at least 72 h incubation, mean ± SD
Outline: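 Cells were grown in RPMI 1640 with 10% FBS and 1% penicillin-streptomycin at 37 °C, humidified CO2. They were seeded at 0.8 × 10^4 cells/well and allowed 24 h recovery. Test compound was added at 1–100 μM in triplicate for at least 72 h. Medium was replaced with 0.5 mg/mL MTT for 3 h at room temperature, and formazan was dissolved in DMSO. Absorbance was read at 490 nm. IC50 came from curve fitting, reported as mean ± SD.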

[2] = system: A549 cells (human lung carcinoma); assay: MTT cytotoxicity assay, A549; format: cell-based; settings: read-out: (IC50 ± SD) A549
SKOV3 cells = assay: Intracellular ROS determination; format: cell-based, human; settings: SKOV3, 1000 μM, positive control
Outline: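 SKOV3 single-cell suspension (300 × 10^3) was exposed to test compound at 10, 20 or 40 μM for 2 h at 37 °C; untreated cells served as negative control. Cells were washed and loaded with DCFH-DA in phenol red-free RPMI for 1 h at 37 °C. The positive control got H2O2 (1000 μM) for a further 20 min. At least 15000 events were acquired by flow cytometry. ROS is reported as MFI divided by the untreated MFI0.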

MCF-7 cells = assay: Comet assay; format: cell-based, human; settings: MCF-7, 1 μM, positive control, versus untreated cells
Outline: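 Alkaline comet assay on MCF-7 cells (5 × 10^5). Cells got test compound at 10 or 50 μM, doxorubicin at 1 μM as positive control, or no treatment, for 20 min at 37 °C in 5% CO2. Cells were embedded in LMPA over NMPA-coated slides, lysed cold overnight and held 40 min in alkaline buffer. Slides were electrophoresed at 24 V/300 mA, neutralised at pH 7.4, ethanol-dehydrated, PI-stained (50 μg/ml) and imaged by fluorescence microscopy at 20×.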

[3] = MTT, at least 72 h incubation, mean ± SD

Row | SMILES | IC50 ([2]; Homo sapiens, A549, 72 h) | other results
1 | N.N.[Cl][Pt][Cl] [Cisplatin, reference compound] | – | IC50 [1]: 14.5 ± 1.54 µM; IC50 [2, 3]: 9.71 ± 1.7 µM
2 | OO [Complex H2O2, H2O2] | – | ROS induction (SKOV3 cells): could induce ROS production within 20 minutes
3 | C=CCP(c1ccccc1)c1ccccc1 [PPh2allyl, allyldiphenylphosphine] | – | IC50 [2, 3]: > 100 µM
4 | Sc1nc2ccccc2[nH]1 [Sbi, benzimidazole-2-thiol] | > 100 µM | –
5 | Sc1nc2ccccc2s1 [Sbt, benzothiazole-2-thiol] | > 100 µM | –
6 | Sc1ccccn1 [Spy, pyridine-2-thiol] | > 100 µM | –
7 | FC(F)(F)c1ccc(S)nc1 [Spy-5-CF3, 5-(trifluoromethyl)-pyridine-2-thiol] | > 100 µM | –
8 | Sc1ncccn1 [SpyN, pyrimidine-2-thiol] | > 100 µM | –
9 | COc1cccc2c1C(=O)c1c(O)c3c(c(O)c1C2=O)C[C@@](O)(C(=O)CO)C[C@@H]3O[C@H]1C[C@H](N)[C@H](O)[C@H](C)O1 [doxorubicin] | – | percentage of degraded DNA in the tail (MCF-7 cells): remarkably increase

Source: paper PMC7108934 (ChemPlusChem, 2019)
